Measured values from ChEMBL document CHEMBL4610015, “Scaffold-hopping identifies furano[2,3-d]pyrimidine amides as potent Notum inhibitors” (Bioorg Med Chem Lett, 2020).

Tests used:
[1] = Efflux ratio of apparent permeability in dog MDCK-MDR1 cells; type: ADME, cell-based, Canis lupus familiaris
[2] = Apparent permeability across apical to basolateral membrane in dog MDCK-MDR1 cells; type: ADME, cell-based, Canis lupus familiaris
[3] = Apparent permeability across basolateral to apical membrane in dog MDCK-MDR1 cells; type: ADME, cell-based, Canis lupus familiaris
[4] = Intrinsic clearance in mouse liver microsomes; type: ADME, Microsome; conditions: read-out: CLH
[5] = target: T1, Palmitoleoyl-protein carboxylesterase NOTUM (Homo sapiens, UniProt Q6P988, C330S); type: ADME, cell-based; conditions: 72 h
T1 sequence (Q6P988 20-496 C330S limits assumed): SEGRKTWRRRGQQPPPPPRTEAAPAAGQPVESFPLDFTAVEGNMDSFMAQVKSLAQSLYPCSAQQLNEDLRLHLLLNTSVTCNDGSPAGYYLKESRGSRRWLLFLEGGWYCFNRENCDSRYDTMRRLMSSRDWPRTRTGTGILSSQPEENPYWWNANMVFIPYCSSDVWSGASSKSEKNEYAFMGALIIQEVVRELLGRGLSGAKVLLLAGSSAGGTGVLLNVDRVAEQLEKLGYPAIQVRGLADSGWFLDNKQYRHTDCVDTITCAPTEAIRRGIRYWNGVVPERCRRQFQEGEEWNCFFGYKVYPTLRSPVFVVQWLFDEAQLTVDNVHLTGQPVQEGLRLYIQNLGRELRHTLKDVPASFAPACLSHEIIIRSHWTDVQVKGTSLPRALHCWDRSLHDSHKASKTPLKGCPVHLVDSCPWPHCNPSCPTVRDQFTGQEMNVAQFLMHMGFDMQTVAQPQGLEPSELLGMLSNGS

[6] = Stability of the compound in citrate buffer at pH 4 measured up to 24 hrs by UPLC-MS analysis; type: physicochemical; conditions: pH 4, 24 h
How it was run: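 Incubated in 0.1 M citrate buffer at pH 4 and sampled at several time points up to 24 h. The parent amide was monitored by UPLC-MS.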

[7] = target: T1, Palmitoleoyl-protein carboxylesterase NOTUM; type: cell-based

efflux ratio [1]	Papp A→B [2] [×10⁻⁶ cm/s]	Papp B→A [3] [×10⁻⁶ cm/s]	microsomal CLint [4] [µL/min/mg]	Stability [5]	Stability [6]	IC50 [7] [nM]	Compound
8.2	7.9	65	24				O=C1CN(C(=O)CSc2ncnc3c(C4CC4)c(Cl)sc23)CCN1
3.7	3.8	14	19				O=C1CN(C(=O)CSc2ncnc3c(C4CC4)c(Cl)sc23)CN1
0.95	40	38	> 500				O=C(CSc1ncnc2c(C3CC3)c(Cl)sc12)N1CCOCC1
				Stable	Stable		Cc1sc2ncnc(SCC(=O)N3CCn4cnnc4C3)c2c1Cl
98	0.95	93	29			1.1	O=C(CSc1ncnc2c(C3CC3)c(Cl)sc12)N1CCn2cnnc2C1
				Stable	Stable		Cc1sc2ncnc(SCC(=O)N3CC(=O)N(C)C3)c2c1Cl
						3	Cc1sc2ncnc(SCC(=O)O)c2c1Cl
